The values that follow come from ChEMBL document CHEMBL4823261, “Grincamycins P-T: Rearranged Angucyclines from the Marine Sediment-Derived Streptomyces sp. CNZ-748 Inhibit Cell Lines of the Rare Cancer Pseudomyxoma Peritonei” (J Nat Prod, 2021).

The pIC50 is the negative decadic logarithm of the IC50, by convention in mol/L.

Data set [1] in a line: Cytotoxicity against human C09-1 cells assessed as inhibition of cell proliferation measured after 24 hrs by crystal violet staining assay. The data set is classed as functional, cell-based. The note with it: C09-1, 24 h. The essentials:
(§1)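 PMP-derived lines (ABX023-1, PMP457-2, PMP501-1) and mucinous colonic adenocarcinoma peritoneal metastasis line C09-1. Seeded at 30 000 cells/well in triplicate in Ham's F12 with 10% FBS, L-glutamine, insulin and sodium selenite. Grown 24 h at 37 °C, then treated for 24 h. Controls were DMSO vehicle, 5-fluorouracil and 10% EtOH dead-cell. Cells were stained with 0.2% crystal violet, solubilised in SDS/EtOH and read at OD595.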

Data set [2] is described as follows: Cytotoxicity against human PMP501-1 cells assessed as inhibition of cell proliferation measured after 24 hrs by crystal violet staining assay. The note with it: PMP501-1, 24 h. The data set is classed as functional, cell-based. The essentials: as §1
Data set [3] in a line: Cytotoxicity against human PMP457-2 cells assessed as inhibition of cell proliferation measured after 24 hrs by crystal violet staining assay. It is filed as functional, cell-based. The note with it: PMP457-2, 24 h. The essentials:
as §1

Data set [4] can be described thus: Cytotoxicity against human ABX023-1 cells assessed as inhibition of cell proliferation measured after 24 hrs by crystal violet staining assay. The data set is classed as functional, cell-based. The note with it: ABX023-1, 24 h. The essentials:
as §1

The nature of data set [5]: Stability of the compound in 0.1% TFA/MeOH solution measured after 12 hrs by LC/MS analysis. It is filed as physicochemical. The essentials:
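10 μg aliquots were incubated in 0.1% TFA in MeOH at 30 °C for 12 h, then dried under N2 and redissolved in MeOH. Analysed by UHPLC-DAD-ESI(±)MS on C18 with a water/MeCN gradient containing 0.1% formic acid. Compared against authentic standards run by the same method.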

Molecules are shown by their SMILES. pIC50: −log10 of the molar value.

For `CSC1=CC(=O)[C@H](C)O[C@H]1O[C@H]1CC[C@H](O[C@H]2[C@H](O)C[C@H](c3ccc4c(c3O)C(=O)c3ccc(C[C@](C)(CC(=O)O)O[C@H]5CC[C@H](O[C@H]6CC[C@H](O)[C@H](C)O6)[C@H](C)O5)c(O)c3C4=O)O[C@@H]2C)O[C@H]1C`, the pIC50 is 4.21 in data set [1], 5.41 in data set [2], 5.11 in data set [3] and 4.89 in data set [4].

In the case of `C[C@@H]1O[C@@H](O[C@H]2[C@H](O)C[C@H](c3ccc4c(c3O)C(=O)c3ccc(C[C@@](C)(O)CC(=O)O)c(O)c3C4=O)O[C@@H]2C)CC[C@@H]1O[C@H]1CC[C@H](O)[C@H](C)O1`, the pIC50 was 4.49 in data set [1], < 4.00 in data set [2], 4.64 in data set [3] and 4.68 in data set [4].

`C[C@H]1O[C@@H](c2ccc3c(c2O)C(=O)c2ccc(C[C@@](C)(O)CC(=O)O)c(O)c2C3=O)C[C@@H](O)[C@@H]1O`: the Stabilty result in data set [5] is recorded as “Stable”. The pIC50 is 4.38 in data set [1], 4.96 in data set [2], 5.17 in data set [3] and 4.31 in data set [4].

On to `C[C@@H]1O[C@@H](O[C@H]2CC[C@H](O[C@H]3[C@H](O)C[C@H](c4ccc5c(c4O)C(=O)c4ccc(C[C@@](C)(O)CC(=O)O)c(O)c4C5=O)O[C@@H]3C)O[C@H]2C)C(N)=CC1=O`, for which the pIC50 in data set [1] is 4.77; in data set [2], 4.92; in data set [3], < 4.00; in data set [4] it was 4.64.

In the case of `C[C@@H]1O[C@H]2O[C@@H]3[C@@H](C)O[C@@H](c4ccc5c(c4O)C(=O)c4ccc(C[C@@](C)(O)CC(=O)O)c(O)c4C5=O)C[C@H]3O[C@H]2C[C@@H]1O`, in data set [5], the Stabilty entry is given as “Stable”. For the same compound, the pIC50 in data set [1] is 4.72; in data set [2], 4.64; in data set [3] it was < 4.00; in data set [4] it was 4.85.

In the case of `C[C@@H]1O[C@@H](O[C@H]2[C@H](O)C[C@H](c3ccc4c(c3O)C(=O)c3c(O)cc(C[C@@](C)(O)CC(=O)O)c(O)c3C4=O)O[C@@H]2C)CC[C@@H]1O[C@H]1CC[C@H](O)[C@H](C)O1`, the pIC50 in data set [1] was 5.00; in data set [2], 5.60; in data set [3] it was 5.26; in data set [4], 5.33.

As for `O=c1[nH]cc(F)c(=O)[nH]1` [FLUOROURACIL], the pIC50 in data set [1] is 5.40; in data set [2], 5.44; in data set [3] it was 5.70; in data set [4], 5.47.

Take `C[C@@H]1O[C@@H](O[C@H]2[C@H](O)C[C@H](c3ccc4c(c3O)C(=O)c3ccc(C[C@@](C)(O)CC(=O)O)c(O)c3C4=O)O[C@@H]2C)CC[C@@H]1O`: the pIC50 is 5.18 in data set [1], 4.85 in data set [2], 5.23 in data set [3] and 4.92 in data set [4].

Turning to `C[C@@H]1O[C@@H](O[C@H]2[C@H](O)C[C@H](c3ccc4c(c3O)C(=O)c3ccc(C[C@](C)(CC(=O)O)O[C@H]5CC[C@H](O[C@H]6CC[C@H](O)[C@H](C)O6)[C@H](C)O5)c(O)c3C4=O)O[C@@H]2C)CC[C@@H]1O[C@H]1CC[C@H](O)[C@H](C)O1`, the pIC50 in data set [1] was 4.42; in data set [2] it was 4.74; in data set [3], 4.96; in data set [4], 4.35.

Consider `C[C@@H]1O[C@@H](O[C@H]2[C@H](O)C[C@H](c3ccc4c(c3O)C(=O)c3c(O)cc(C[C@](C)(CC(=O)O)O[C@H]5CC[C@H](O[C@H]6CC[C@H](O)[C@H](C)O6)[C@H](C)O5)c(O)c3C4=O)O[C@@H]2C)CC[C@@H]1O[C@H]1CC[C@H](O)[C@H](C)O1`, for which the pIC50 was 5.06 in data set [1], 5.57 in data set [2], 5.72 in data set [3] and 5.85 in data set [4].
